Laboratory results as given in PubChem BioAssay.
A number with no mark means an inactive call. Records with an inconclusive call do not appear. Activity calls are given as the source filed them.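 Rule for the calls, unless noted: active = cell viability at or below a set limit in both duplicate runs, the limit being the all-compound median minus 4 SD (cut at about 23% in these data, passing the limit was not always enough); inconclusive = no clear call, values can overlap the other calls; inactive = the rest.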

Columns and labels:
[1] = S. cerevisiae growth inhibition in permissive medium (OD615), pilot counter-assay for S. cerevisiae lifespan shortening project, permissive growth control (AID 705;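 active = growth inhibition above 25% in both replicates, a cutoff set 3 SD above the mean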); details: OD615, 24 h, at 10 µM, hits give high values
Method in brief: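 System: Engineered DeaD yeast | Buffer or medium: SC raffinose/galactose permissive medium | Incubation: Cells pre-grown 4 h, then 24 h compound exposure, 30 °C humidified | Measured by: Absorbance (optical density) at 615 nm | Read-out: Reduction in yeast growth (OD615)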

[2] = S. cerevisiae growth inhibition in restrictive medium, OD615, pilot screen, restrictive growth control, yeast lifespan reduction project (AID 706;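 active = growth inhibition above a set limit, 3 SD over mean compound inhibition, in both replicates, cut at about 43% in these data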;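 note: modified DeaD lifespan yeast strain shifted to restrictive glucose medium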); details: OD615, 48 h, at 10 µM, hits give high values
Method in brief: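 Material: modified S. cerevisiae; Medium: glucose-based CSMM-D restrictive medium; Compound dosing: one concentration, 10 µM final, 0.25% DMSO; Incubation: 48 h compound exposure at 30 °C; Measured by: OD615.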

[3] = doxorubicin toxicity protection in MRP-1 cells – H69AR cells, CellTiter-Glo, duplicate, MRP-1 activator project, pilot screen (AID 807;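 active = viability increase at or above a cutoff of the median across tested compounds plus 3 SD, cut at about 8.5% in these data, passing the limit was not always enough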;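 note: compound pretreatment 18-22 h then 72 h combined with doxorubicin; 0% = doxorubicin alone and 100% = vehicle without doxorubicin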); details: H69AR viability with doxorubicin, CellTiter-Glo luminescence; at 10 µM; hits give high values
[4] = viability of HCT116 without oncogenic beta-catenin – human colon tumor cells, pilot screen (AID 823); details: HCT116 beta-catenin knockout viability, CellTiter-Glo, 60 h; at 10 µM; hits give low values;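 note: 0% = wells killed by 20 µM Hyamine and 100% = untreated DMSO cell wells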
[5] = viability of PTEN-null HCT116 cells – cell-based, HCT116 clonal line, CellTiter-Glo, pilot screen (AID 824;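 active = viability at or below 27.92% in each of two runs, the all-compound median minus 4 SD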;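 note: 0% = 20 µM Hyamine control and 100% = vehicle cell control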); details: HCT116 PTEN-deleted viability, 60 h, at 10 µM, hits give low values
[6] = RAM pathway blockade in budding yeast – dse1pr::URA3 reporter, 5-FOA selection, pilot screen (AID 869;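 active = inhibition over a set limit, the all-compound mean plus 3 SD, in both replicate runs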;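 note: 0% = DMSO wells with no growth and 100% = 10 µM 1-NA-PP1 with full growth; RAM network block rescues cells from 5-FOA so hits raise OD615 growth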); details: S. cerevisiae dse1pr::URA3 5-FOA growth, OD615, 2 d; at 10 µM; hits give high values; strain carries analog-sensitive mutant Cbk1 kinase
[7] = RAM signaling pathway blockade in yeast – S. cerevisiae, Pdr1DBD-CYC8 efflux-inhibited sensitized strain, primary screen (AID 1298;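 active = RAM network inhibition above 8.4% in each of two replicates, 3 SD over the compound average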;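 note: 0% = DMSO untreated cells without growth and 100% = 10 µM 1-NA-PP1 full growth; higher means more yeast growth rescued from 5-FOA killing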); details: S. cerevisiae cbk1-as DSE1-URA3 strain, 5-FOA growth OD615, 2 d; at 50 µM; hits give high values

| SMILES | growth inhibition [1] [%] | growth inhibition [2] | viability increase [3] [%] | viability [4] [%] | viability [5] [%] | inhibition [6] [%] | RAM network inhibition [7] [%] |
| --- | --- | --- | --- | --- | --- | --- | --- |
| COc1ccc(C2C/C(=N\O)C(C)(C)O2)cc1 (stereo not given) | -16.5 | -4.77% | -0.83 | 97.1 | 93.7 | 1.06 | 3.9 |
| CCCOC(=O)c1ccc(-n2nnnc2SCC(=O)N2CCCCC2)cc1 | -11.6 | -5.64% | -0.35 | 80.3 | 86 | 0.595 | 0.04 |
| O=S(=O)(c1cccc(-n2cnnn2)c1)N1CCOCC1 | -5.21 | -3.17% | -1.69 | 94.3 | 93 | 1.6 | 2.96 |
| COC(=O)c1ccc(OC(=O)c2nn(C)cc2Cl)c(OC)c1 | -0.14 | 10.2% | -5.78 | 101 | 95.5 | -0.22 | -0.57 |
| Cc1cc(SCC(=O)c2ccccc2)n2nc(C)nc2n1 | -12.2 | 0.305% | -6.79 | 89.8 | 87 | 2.91 | 2.67 |
| Cc1noc(C(=O)Nc2c(C)nn(Cc3ccccc3)c2C)c1Cl | -7.73 | 7.98% | 0.04 | 93.1 | 88.7 | 2.25 | 3.63 |
| COC(=O)c1ccccc1N(Cc1ccccc1)S(C)(=O)=O | -3.77 | -8.56% | -4.02 | 90.6 | 105 | -0.425 | 1.83 |
| COc1ccc(NC(=O)c2ccc3c(c2)n(C)c(=O)n3C)cc1 | -9.67 | -7.33% | -5.39 | 55.7 | 55.7 | 1.06 | 4.75 |
| COC(=O)C1=C(C)NC(=O)CC1c1cccc(Cl)c1Cl (stereo not given) | -13.4 | -7.53% | -1.92 | 103 | 98 | 2.15 | 1.05 |
| Cn1c(NC(=O)C(C)(C)Oc2ccc(Cl)cc2)cc(=O)n(C)c1=O | -1.72 | -8.67% | -0.77 | 94.7 | 91.3 | 2.34 | -2.22 |
| Cc1cccc(NC(=O)CN(C)S(=O)(=O)c2cccc3cccnc23)c1 | 2.15 | -0.265% | 1.15 | 96.5 | 96.1 | 0.01 | -0.41 |
| O=C(CSc1nccn1-c1ccc(Cl)cc1)NCc1ccc2c(c1)OCO2 | -14.6 | -8.19% | -0.8 | 96.3 | 89.5 | 1.3 | 2.26 |
| O=C(c1cc(-c2ccc(O)cc2)on1)N1CCCc2ccccc21 | -15.5 | 12.2% | -5.72 | 92.6 | 88.3 | 0.66 | 1.51 |
| COc1cc(OC)c(C2CC(=O)N3CN(C)CSC3=C2C#N)cc1OC (stereo not given) | 19.5 | 60% (active) | -2.96 | 99.3 | 97.2 | 1.06 | 9.58 |
| COc1ccc(CCNC(=O)CC2Oc3ccc(Cl)cc3NC2=O)cc1OC (stereo not given) | -0.31 | -7.26% | -0.06 | 96.2 | 97.6 | 1.17 | 5.03 |
| CCn1c(=O)cc(O)c2ccccc21 | 1.77 | -10.1% | -1.68 | 99 | 94 | 2.01 | 1.28 |
| Cc1ccc(C(=O)N2CCN(C3CCCCC3)CC2)s1 | -3.88 | -0.76% | -1.15 | 102 | 97.7 | 1.48 | 1.05 |
| Clc1ccc(CSc2nnc(-c3ccccn3)n2Cc2ccco2)c(Cl)c1 | -2.3 | 11.9% | -3.47 | 70.2 | 64.1 | 1.68 | 7.51 |
| COC(=O)c1nc2n(n1)C(c1cccc(Cl)c1)C1=C(CC(C)(C)CC1=O)N2 (stereo not given) | 2.12 | -2.75% | -2.72 | 98.7 | 99.8 | 0.75 | -0.77 |
| CCOC(=O)c1[nH]c2cc(OC)c(OC)cc2c1NC(=O)c1ccc2c(c1)OCO2 | -7.63 | -10.9% | -1.41 | 102 | 101 | 2.13 | 7.33 |
| CC1(C)CC(=O)c2sc(NC(=O)c3ccco3)nc2C1 | -15 | -0.525% | -2.54 | 94.2 | 84.1 | 0.735 | 2.58 |
| COc1ccc(C2C(C(=O)NCc3ccccn3)c3ccccc3C(=O)N2C)cc1OC (stereo not given) | -4.72 | -0.835% | -0.8 | 101 | 101 | 1.01 | 0.74 |
| CSc1nc(C)cc(SCCO)n1 | -3.2 | 8.15% | -1.79 | 105 | 102 | 0.695 | 0.46 |
| Cc1ccc(CSc2nnc(Cn3c(=O)sc4ccccc43)n2C)cc1 | -10.6 | 5.88% | 2.44 | 95.8 | 88.2 | 2.75 | 6.03 |
| CCOc1cc(-c2cc(N)n[nH]2)cc(OCC)c1OCC | -14.5 | -8.22% | -2.48 | 104 | 91.5 | 0.37 | 0.35 |
